In ChEMBL document CHEMBL3351980, “Michael acceptor approach to the design of new salvinorin A-based high affinity ligands for the kappa-opioid receptor” (Eur J Med Chem, 2014):

Assays:
[1] = molecular target: T1, Kappa-type opioid receptor (Homo sapiens, UniProt P41145); assay: Inhibition of human kappa opioid receptor expressed in HEK293T cells assessed as inhibition of cAMP production after 30 mins; type: functional, cell-based, HEK-293T
[2] = molecular target: Delta-type opioid receptor (Homo sapiens, UniProt P41143); assay: Displacement of [3H]DADLE from delta opioid receptor (unknown origin) expressed in HEK293T cells after 1.5 hrs by radioligand binding assay; type: cell-based, HEK-293T
[3] = molecular target: T1, Kappa-type opioid receptor; assay: Displacement of [3H]U69593 from kappa opioid receptor (unknown origin) expressed in HEK293T cells after 1.5 hrs by radioligand binding assay; type: cell-based, HEK-293T
Summary of the method: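 HEK293T cells stably expressing KOR were hypotonically lysed in 50 mM Tris-HCl, 10 mM MgCl2, 0.1 mM EDTA, pH 7.4, and membranes were pelleted. Samples were filtered onto PEI-soaked GF/A filters and scintillation counted. Ki came from a one-site competition fit.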

[4] = molecular target: Mu-type opioid receptor (Homo sapiens, UniProt P35372); assay: Displacement of [3H]DAMGO from mu opioid receptor (unknown origin) expressed in HEK293T cells after 1.5 hrs by radioligand binding assay; type: cell-based, HEK-293T
[5] = species: Homo sapiens; assay: Selectivity ratio of Ki for mu opioid receptor (unknown origin) to ratio of Ki for kappa opioid receptor (unknown origin)
[6] = species: Homo sapiens; assay: Selectivity ratio of Ki for delta opioid receptor (unknown origin) to ratio of Ki for kappa opioid receptor (unknown origin)

Sequence of Mu-type opioid receptor (P35372 whole entry): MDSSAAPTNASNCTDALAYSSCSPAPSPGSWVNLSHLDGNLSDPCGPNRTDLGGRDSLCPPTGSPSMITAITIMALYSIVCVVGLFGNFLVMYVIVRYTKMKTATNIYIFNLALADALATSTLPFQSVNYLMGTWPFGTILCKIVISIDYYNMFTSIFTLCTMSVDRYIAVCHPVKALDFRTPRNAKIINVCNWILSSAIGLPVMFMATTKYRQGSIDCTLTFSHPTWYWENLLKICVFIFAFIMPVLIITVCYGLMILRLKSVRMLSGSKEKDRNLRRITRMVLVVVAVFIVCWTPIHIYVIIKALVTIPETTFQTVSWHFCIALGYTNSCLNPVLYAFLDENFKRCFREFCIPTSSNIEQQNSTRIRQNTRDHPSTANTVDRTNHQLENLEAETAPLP
T1 sequence (P41145 whole entry): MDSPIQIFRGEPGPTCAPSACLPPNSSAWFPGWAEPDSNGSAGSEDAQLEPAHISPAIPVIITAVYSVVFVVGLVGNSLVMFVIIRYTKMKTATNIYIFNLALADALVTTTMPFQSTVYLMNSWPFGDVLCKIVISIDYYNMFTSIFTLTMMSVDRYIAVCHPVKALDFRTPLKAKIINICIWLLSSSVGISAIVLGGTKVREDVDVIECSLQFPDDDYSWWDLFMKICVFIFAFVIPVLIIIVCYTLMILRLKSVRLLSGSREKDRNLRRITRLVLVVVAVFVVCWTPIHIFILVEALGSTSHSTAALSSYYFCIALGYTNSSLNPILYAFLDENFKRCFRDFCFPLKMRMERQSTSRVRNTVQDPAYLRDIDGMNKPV
Sequence of Delta-type opioid receptor (P41143 whole entry): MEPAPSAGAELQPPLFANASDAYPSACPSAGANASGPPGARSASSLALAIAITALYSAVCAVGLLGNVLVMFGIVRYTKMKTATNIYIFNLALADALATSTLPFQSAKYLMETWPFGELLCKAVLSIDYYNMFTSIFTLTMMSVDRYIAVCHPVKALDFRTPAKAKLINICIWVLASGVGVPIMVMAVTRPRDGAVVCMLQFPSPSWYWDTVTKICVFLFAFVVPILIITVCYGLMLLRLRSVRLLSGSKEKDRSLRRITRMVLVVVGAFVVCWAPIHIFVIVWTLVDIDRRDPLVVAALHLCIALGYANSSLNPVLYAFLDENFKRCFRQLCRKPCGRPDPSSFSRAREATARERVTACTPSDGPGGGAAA

| Structure (SMILES) | EC50 [1] | Ki [2] | Ki [3] | Ki [4] | Ratio Ki [5] | Ratio Ki [6] |
| --- | --- | --- | --- | --- | --- | --- |
| C=C(C)CC(=O)O[C@H]1C[C@@H](C(=O)OC)[C@]2(C)CC[C@H]3C(=O)O[C@H](c4ccoc4)C[C@]3(C)[C@H]2C1=O | 25 nM | > 10 µM | 6 nM | 362 nM | 60 |  |
| COC(=O)[C@@H]1C[C@H](OC(=O)/C=C/c2ccccc2C(F)(F)F)C(=O)[C@H]2[C@@]1(C)CC[C@H]1C(=O)O[C@H](c3ccoc3)C[C@]21C | 20 nM | > 10 µM | 130 nM | > 10000 nM |  |  |
| C/C=C(\C)C(=O)O[C@H]1C[C@@H](C(=O)OC)[C@]2(C)CC[C@H]3C(=O)O[C@H](c4ccoc4)C[C@]3(C)[C@H]2C1=O | 477 nM | > 10 µM | 153 nM | > 10000 nM |  |  |
| C=C(C)C(=O)O[C@H]1C[C@@H](C(=O)OC)[C@]2(C)CC[C@H]3C(=O)O[C@H](c4ccoc4)C[C@]3(C)[C@H]2C1=O |  | 7.82 µM | 34 nM | > 10000 nM |  | 221 |
| C/C=C/C(=O)O[C@H]1C[C@@H](C(=O)OC)[C@]2(C)CC[C@H]3C(=O)O[C@H](c4ccoc4)C[C@]3(C)[C@H]2C1=O | 11 nM | > 10 µM | 25.3 nM | 540 nM | 21 |  |
| COC(=O)[C@@H]1C[C@H](OC(=O)/C=C/c2ccccc2OC)C(=O)[C@H]2[C@@]1(C)CC[C@H]1C(=O)O[C@H](c3ccoc3)C[C@]21C | 10 nM | > 10 µM | 64.9 nM | > 10000 nM |  |  |
| COC(=O)[C@@H]1C[C@H](OC(=O)/C=C/c2ccccc2[N+](=O)[O-])C(=O)[C@H]2[C@@]1(C)CC[C@H]1C(=O)O[C@H](c3ccoc3)C[C@]21C | 33 nM | > 10 µM | 148 nM | > 10000 nM |  |  |
| COC(=O)[C@@H]1C[C@H](OC(=O)/C=C/c2ccc(OC)cc2OC)C(=O)[C@H]2[C@@]1(C)CC[C@H]1C(=O)O[C@H](c3ccoc3)C[C@]21C | 27 nM | > 10 µM | 162 nM | > 10000 nM |  |  |
| COC(=O)[C@@H]1C[C@H](OC(=O)/C=C/c2ccc(C(F)(F)F)cc2)C(=O)[C@H]2[C@@]1(C)CC[C@H]1C(=O)O[C@H](c3ccoc3)C[C@]21C | 642 nM | > 10 µM | > 10000 nM | > 10000 nM | 1 | 1 |
| COC(=O)[C@@H]1C[C@H](OC(=O)/C=C/c2cc(C(F)(F)F)ccc2C(F)(F)F)C(=O)[C@H]2[C@@]1(C)CC[C@H]1C(=O)O[C@H](c3ccoc3)C[C@]21C | 1210 nM | 5.87 µM | > 10000 nM | > 10000 nM |  |  |
| COC(=O)[C@@H]1C[C@H](OC(=O)/C=C/c2ccc(OC)cc2)C(=O)[C@H]2[C@@]1(C)CC[C@H]1C(=O)O[C@H](c3ccoc3)C[C@]21C | 21 nM | > 10 µM | 135 nM | > 10000 nM |  |  |
| COC(=O)[C@@H]1C[C@H](OC(=O)C=C(C)C)C(=O)[C@H]2[C@@]1(C)CC[C@H]1C(=O)O[C@H](c3ccoc3)C[C@]21C | 698 nM | 2.63 µM | 385 nM | 284 nM | 0.73 | 6.8 |
| COC(=O)[C@@H]1C[C@H](OC(=O)/C=C/c2ccccc2)C(=O)[C@H]2[C@@]1(C)CC[C@H]1C(=O)O[C@H](c3ccoc3)C[C@]21C | 7 nM | 0.7 µM | 9.6 nM | 52 nM | 5.4 | 73 |
| COC(=O)[C@@H]1C[C@H](OC(=O)/C=C/c2ccc([N+](=O)[O-])cc2)C(=O)[C@H]2[C@@]1(C)CC[C@H]1C(=O)O[C@H](c3ccoc3)C[C@]21C | 32 nM | > 10 µM | 281 nM | > 10000 nM |  |  |
| COC(=O)[C@@H]1C[C@H](OC(=O)/C=C/c2cc(OC)c(OC)c(OC)c2)C(=O)[C@H]2[C@@]1(C)CC[C@H]1C(=O)O[C@H](c3ccoc3)C[C@]21C | 1800 nM | > 10 µM | > 10000 nM | > 10000 nM |  |  |
| COC(=O)[C@@H]1C[C@H](OC(=O)/C=C/c2cccnc2)C(=O)[C@H]2[C@@]1(C)CC[C@H]1C(=O)O[C@H](c3ccoc3)C[C@]21C | 1760 nM | 4.89 µM | > 10000 nM | 334 nM |  |  |
| C=CCC(=O)O[C@H]1C[C@@H](C(=O)OC)[C@]2(C)CC[C@H]3C(=O)O[C@H](c4ccoc4)C[C@]3(C)[C@H]2C1=O |  | 3.26 µM |  |  |  |  |
| C=CC(=O)O[C@H]1C[C@@H](C(=O)OC)[C@]2(C)CC[C@H]3C(=O)O[C@H](c4ccoc4)C[C@]3(C)[C@H]2C1=O | 137 nM | > 10 µM | 18.1 nM | 979 nM | 54 |  |
| C=CC(C)C(=O)O[C@H]1C[C@@H](C(=O)OC)[C@]2(C)CC[C@H]3C(=O)O[C@H](c4ccoc4)C[C@]3(C)[C@H]2C1=O (some centres undefined) | 37 nM | 3.03 µM | 28.8 nM | 439 nM | 15 | 105 |
| COC(=O)[C@@H]1C[C@H](OC(=O)/C=C/c2ccc3c(c2)OCO3)C(=O)[C@H]2[C@@]1(C)CC[C@H]1C(=O)O[C@H](c3ccoc3)C[C@]21C | 50 nM | > 10 µM | 323 nM | 2820 nM | 8.7 |  |
| COC(=O)[C@@H]1C[C@H](OC(=O)/C=C/c2cc(OC)ccc2OC)C(=O)[C@H]2[C@@]1(C)CC[C@H]1C(=O)O[C@H](c3ccoc3)C[C@]21C | 38 nM | > 10 µM | 581 nM | > 10000 nM |  |  |
| COC(=O)[C@@H]1C[C@H](OC(=O)/C=C/c2ccsc2)C(=O)[C@H]2[C@@]1(C)CC[C@H]1C(=O)O[C@H](c3ccoc3)C[C@]21C | 582 nM | 0.228 µM | 304 nM | 18 nM | 0.06 | 0.75 |
